Laboratory results taken from ChEMBL document CHEMBL3763128, “Synthesis and antibacterial evaluation of novel 4″-glycyl linked quinolyl-azithromycins with potent activity against macrolide-resistant pathogens” (2016).
≈ marks a conversion by molar mass, not a printed value.

How the values were obtained:
Assay type in all cases: functional
Haemophilus influenzae = experiment: Antibacterial activity against Haemophilus influenzae by agar microdilution method
Outline: (§1)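 MIC by agar microdilution following NCCLS guidelines. Values in μg/mL. Only differences of more than one twofold dilution were treated as significant. Ery-S denotes erythromycin-susceptible strains.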

Staphylococcus aureus [1] = experiment: Antibacterial activity against erythromycin-susceptible Staphylococcus aureus by agar microdilution method; outline: as §1
Streptococcus pyogenes [2] = experiment: Antibacterial activity against efflux mediated macrolide resistant Streptococcus pyogenes by agar microdilution method
Outline: (§2)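 Agar microdilution per NCCLS guidelines; MIC reported in μg/mL; differences treated as significant only when more than a factor of 2 (one dilution) apart.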

Streptococcus pneumoniae [3] = experiment: Antibacterial activity against erythromycin-susceptible Streptococcus pneumoniae by agar microdilution method; outline: as §1
Staphylococcus aureus [4] = experiment: Antibacterial activity against efflux mediated macrolide resistant Staphylococcus aureus by agar microdilution method; outline: as §2
Staphylococcus aureus [5] = experiment: Antibacterial activity against inducibly macrolide-lincosamide-streptogramin B resistant Staphylococcus aureus by agar microdilution method; outline: as §2
Streptococcus pneumoniae [6] = experiment: Antibacterial activity against constitutive macrolide-lincosamide-streptogramin B resistant Streptococcus pneumoniae by agar microdilution method; outline: as §2
Staphylococcus aureus [7] = experiment: Antibacterial activity against constitutive macrolide-lincosamide-streptogramin B resistant Staphylococcus aureus by agar microdilution method; outline: as §2
Streptococcus pneumoniae [8] = experiment: Antibacterial activity against efflux mediated macrolide resistant Streptococcus pneumoniae by agar microdilution method; outline: as §2
Moraxella catarrhalis = experiment: Antibacterial activity against Moraxella catarrhalis by agar microdilution method; outline: as §1
Streptococcus pyogenes [9] = experiment: Antibacterial activity against inducibly macrolide-lincosamide-streptogramin B resistant Streptococcus pyogenes by agar microdilution method; outline: as §2
Streptococcus pyogenes [10] = experiment: Antibacterial activity against erythromycin-susceptible Streptococcus pyogenes by agar microdilution method; outline: as §1
Streptococcus pyogenes [11] = experiment: Antibacterial activity against constitutive macrolide-lincosamide-streptogramin B resistant Streptococcus pyogenes by agar microdilution method; outline: as §2

Compound	MIC (Haemophilus influenzae) [µg/mL]	MIC (Staphylococcus aureus [1]) [µg/mL]	MIC (Streptococcus pyogenes [2]) [µg/mL]	MIC (Streptococcus pneumoniae [3]) [µg/mL]	MIC (Staphylococcus aureus [4]) [µg/mL]	MIC (Staphylococcus aureus [5]) [µg/mL]	MIC (Streptococcus pneumoniae [6]) [µg/mL]	MIC (Staphylococcus aureus [7]) [µg/mL]	MIC (Streptococcus pneumoniae [8]) [µg/mL]	MIC (Moraxella catarrhalis) [µg/mL]	MIC (Streptococcus pyogenes [9]) [µg/mL]	MIC (Streptococcus pyogenes [10]) [µg/mL]	MIC (Streptococcus pyogenes [11]) [µg/mL]
CC[C@@H]1OC(=O)[C@H](C)[C@@H](O[C@@H]2C[C@](C)(OC)[C@H](O)[C@@H](C)O2)[C@@H](C)[C@@H](O[C@@H]2O[C@H](C)C[C@H](N(C)C)[C@H]2O)[C@](C)(O)C[C@@H](C)CN(C)[C@H](C)[C@@H](O)[C@]1(C)O	1 (≈ 1.34 µM)	1 (≈ 1.34 µM)	16 (≈ 21.4 µM)	≤ 0.125	32 (≈ 42.7 µM)	> 64	> 64	> 64	8 (≈ 10.7 µM)	0.25 (≈ 0.334 µM)	> 64	≤ 0.125	> 64
CC[C@H]1OC(=O)[C@H](C)C(=O)[C@H](C)[C@@H](O[C@@H]2O[C@H](C)C[C@H](N(C)C)[C@H]2O)[C@](C)(OC)C[C@@H](C)C(=O)[C@H](C)[C@H]2N(CCCCn3cnc(-c4cccnc4)c3)C(=O)O[C@]12C [TELITHROMYCIN]	1 (≈ 1.23 µM)	≤ 0.125	0.25 (≈ 0.308 µM)	≤ 0.125	0.25 (≈ 0.308 µM)	0.5 (≈ 0.616 µM)	–	> 64	0.5 (≈ 0.616 µM)	≤ 0.125	–	≤ 0.125	8 (≈ 9.85 µM)
CC[C@H]1OC(=O)[C@@H](C)[C@H](O[C@@H]2C[C@](C)(OC)[C@H](OC(=O)CNC(=O)CCNCCOCCOCCNc3cc4c(=O)c(C(=O)O)cn(C5CC5)c4cc3Cl)[C@@H](C)O2)[C@H](C)[C@H](O[C@H]2O[C@@H](C)C[C@@H](N(C)C)[C@@H]2O)[C@@](C)(O)C[C@H](C)CN(C)[C@@H](C)[C@H](O)[C@@]1(C)O (stereo in doubt)	4 (≈ 3.15 µM)	≤ 0.125	2 (≈ 1.57 µM)	≤ 0.125	0.5 (≈ 0.394 µM)	4 (≈ 3.15 µM)	4 (≈ 3.15 µM)	> 64	1 (≈ 0.787 µM)	1 (≈ 0.787 µM)	1 (≈ 0.787 µM)	≤ 0.125	8 (≈ 6.3 µM)
CCC1OC(=O)[C@H](C)[C@@H](O[C@H]2C[C@@](C)(OC)[C@@H](OC(=O)CNC(=O)CCNCCOCCOCCNc3cc4c(cc3F)c(=O)c(C(=O)O)cn4C3CC3)[C@H](C)O2)C(C)[C@@H](O[C@@H]2O[C@H](C)C[C@H](N(C)C)[C@H]2O)[C@](C)(O)C[C@@H](C)CN(C)[C@H](C)[C@@H](O)[C@]1(C)O (single isomer, unassigned)	8 (≈ 6.38 µM)	0.5 (≈ 0.399 µM)	16 (≈ 12.8 µM)	≤ 0.125	16 (≈ 12.8 µM)	32 (≈ 25.5 µM)	8 (≈ 6.38 µM)	> 64	4 (≈ 3.19 µM)	2 (≈ 1.6 µM)	4 (≈ 3.19 µM)	≤ 0.125	32 (≈ 25.5 µM)
CCC1OC(=O)[C@H](C)[C@@H](O[C@H]2C[C@@](C)(OC)[C@@H](OC(=O)CNC(=O)CCNCCNc3cc4c(cc3F)c(=O)c(C(=O)O)cn4C3CC3)[C@H](C)O2)C(C)[C@@H](O[C@@H]2O[C@H](C)C[C@H](N(C)C)[C@H]2O)[C@](C)(O)C[C@@H](C)CN(C)[C@H](C)[C@@H](O)[C@]1(C)O (single isomer, unassigned)	4 (≈ 3.43 µM)	0.25 (≈ 0.215 µM)	2 (≈ 1.72 µM)	≤ 0.125	2 (≈ 1.72 µM)	8 (≈ 6.86 µM)	4 (≈ 3.43 µM)	> 64	1 (≈ 0.858 µM)	1 (≈ 0.858 µM)	1 (≈ 0.858 µM)	≤ 0.125	4 (≈ 3.43 µM)
CCC1OC(=O)[C@H](C)[C@@H](O[C@H]2C[C@@](C)(OC)[C@@H](OC(=O)CNCCCNCCOCCNc3cc4c(=O)c(C(=O)O)cn(C5CC5)c4cc3Cl)[C@H](C)O2)C(C)[C@@H](O[C@@H]2O[C@H](C)C[C@H](N(C)C)[C@H]2O)[C@](C)(O)C[C@@H](C)CN(C)[C@H](C)[C@@H](O)[C@]1(C)O (single isomer, unassigned)	2 (≈ 1.65 µM)	≤ 0.125	0.5 (≈ 0.413 µM)	≤ 0.125	0.5 (≈ 0.413 µM)	0.5 (≈ 0.413 µM)	0.25 (≈ 0.206 µM)	> 64	0.25 (≈ 0.206 µM)	0.25 (≈ 0.206 µM)	0.25 (≈ 0.206 µM)	≤ 0.125	1 (≈ 0.825 µM)
CCC1OC(=O)[C@H](C)[C@@H](O[C@H]2C[C@@](C)(OC)[C@@H](OC(=O)CNCCCNCCNc3cc4c(cc3F)c(=O)c(C(=O)O)cn4C3CC3)[C@H](C)O2)C(C)[C@@H](O[C@@H]2O[C@H](C)C[C@H](N(C)C)[C@H]2O)[C@](C)(O)C[C@@H](C)CN(C)[C@H](C)[C@@H](O)[C@]1(C)O (single isomer, unassigned)	1 (≈ 0.868 µM)	≤ 0.125	0.5 (≈ 0.434 µM)	≤ 0.125	0.5 (≈ 0.434 µM)	1 (≈ 0.868 µM)	0.5 (≈ 0.434 µM)	> 64	–	0.25 (≈ 0.217 µM)	0.25 (≈ 0.217 µM)	≤ 0.125	1 (≈ 0.868 µM)
